Values after ≈ are worked out from the molar mass of the structure shown.
Experiments:
Format in all cases: functional
[1] = system: Mus musculus; assay: Protective dose in vivo was determined in acute, lethal systemic infections in female Charles River CD-1 mice against Streptococcus pyogenes C-203; conditions: read-out: PD50
Summary of the method: (§1)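 Female Charles River CD-1 mice with an acute, lethal systemic infection received a single compound dose at the time of challenge. The median protective dose (PD50, mg/kg) was taken as the read-out.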

[2] = system: Bacteria; assay: Geometric mean of MIC was determined in vitro against gram-positive strains using standard microtitration techniques
Summary of the method: (§2)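 Per-compound geometric means of the microtitration MICs (μg/mL), calculated separately across the Gram-negative strains and the Gram-positive strains. Pseudomonas aeruginosa is excluded from the Gram-negative mean.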

[3] = Geometric mean of MIC was determined in vitro against gram-negative strains using standard microtitration techniques; summary of the method: as §2
[4] = system: Mus musculus; assay: Protective dose in vivo was determined in acute, lethal systemic infections in female Charles River CD-1 mice against Escherichia coli Vogel; conditions: read-out: PD50; summary of the method: as §1
[5] = target: DNA gyrase (Escherichia coli, UniProt P0AES4+P0AES6); assay: Inhibition of the gyrase mediated cleavage of supercoiled DNA
[6] = system: Escherichia coli; assay: Antibacterial activity was tested in vitro against Escherichia coli Vogel using standard microtitration techniques
Summary of the method: (§3)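 Broth microtitration MIC testing against a panel of six Gram-negative and five Gram-positive bacterial strains. Values are given as MIC in μg/mL.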

[7] = system: Staphylococcus aureus; assay: Antibacterial activity was tested in vitro against Staphylococcus aureus H-288 using standard microtitration techniques; summary of the method: as §3
[8] = system: Enterococcus faecalis; assay: Antibacterial activity was tested in vitro against Enterococcus faecalis MGH-2 using standard microtitration techniques; summary of the method: as §3
[9] = system: Staphylococcus aureus; assay: (§4) Antibacterial activity was tested in vitro against Staphylococcus aureus UC-76 using standard microtitration techniques
Summary of the method: (§5)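 MIC (μg/mL) by standard broth microtitration, as part of a panel of six Gram-negative and five Gram-positive organisms.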

[10] = system: Klebsiella pneumoniae; assay: Antibacterial activity was tested in vitro against Klebsiella pneumoniae MGH-2 using standard microtitration technique; summary of the method: as §3
[11] = system: Escherichia coli; assay: Antibacterial activity was tested in vitro against Escherichia coli H-560 using standard microtitration techniques; summary of the method: as §3
[12] = system: Pseudomonas aeruginosa; assay: Antibacterial activity was tested in vitro against Pseudomonas aeruginosa UI-18 using standard microtitration techniques; summary of the method: as §3
[13] = system: Enterobacter cloacae; assay: Antibacterial activity was tested in vitro against Enterococcus cloacae MA-2646 using standard microtitration techniques; summary of the method: as §3
[14] = system: Providencia rettgeri; assay: Antibacterial activity was tested in vitro against M-1771 strain of Providencia rettgeri using standard microtitration techniques; summary of the method: as §3
[15] = system: Streptococcus pyogenes; assay: (§6) Antibacterial activity was tested in vitro against Streptococcus pyogenes C-203 using standard microtitration techniques; summary of the method: as §5
[16] = system: Streptococcus pneumoniae; assay: Antibacterial activity was tested in vitro against Streptococcus pneumoniae SV-1 using standard microtitration techniques; summary of the method: as §3
[17] = system: Klebsiella pneumoniae; assay: Antibacterial activity was tested in vitro against Klebsiella pneumoniae MGH-2 using standard microtitration techniques; summary of the method: as §5
[18] = system: Staphylococcus aureus; assay: as §4; summary of the method: as §3; remark: listed apart in the source
[19] = system: Streptococcus pyogenes; assay: as §6; summary of the method: as §3; remark: listed apart in the source
[20] = system: Mus musculus; assay: Protective dose in vivo was determined in acute, lethal systemic infections in female Charles River CD-1 mice against Streptococcus pyogenes C-203; 50/45.; conditions: read-out: PD50
[21] = system: Mus musculus; assay: Protective dose in vivo was determined in acute, lethal systemic infections in female Charles River CD-1 mice against Escherichia coli Vogel; 6/1.1.; conditions: read-out: PD50

| SMILES | ED50 [1] [mg/kg] | MIC [2] [µg/mL] | MIC [3] [µg/mL] | ED50 [4] [mg/kg] | IC50 [5] [µM] | MIC [6] [µg/mL] | MIC [7] [µg/mL] | MIC [8] [µg/mL] | MIC [9] [µg/mL] | MIC [11] [µg/mL] | MIC [12] [µg/mL] | MIC [13] [µg/mL] | MIC [14] [µg/mL] | MIC [15] [µg/mL] | MIC [16] [µg/mL] | MIC [17] [µg/mL] | also measured |
| --- | --- | --- | --- | --- | --- | --- | --- | --- | --- | --- | --- | --- | --- | --- | --- | --- | --- |
| NC1CCN(c2cc3c(cc2F)c(=O)c(C(=O)O)cn3C2CC2)C1 (stereo not given) | 97 | 0.09 (≈ 0.272 µM) | 0.04 (≈ 0.121 µM) | 3.4 | 7.85 |  |  |  |  |  |  |  |  |  |  |  |  |
| O=C(O)c1cn(C2CC2)c2cc(C3CCNCC3)c(F)cc2c1=O |  | 1.8 (≈ 5.45 µM) | 0.3 (≈ 0.908 µM) | 13.8 | 11.5 | 0.2 (≈ 0.605 µM) | 6.3 (≈ 19.1 µM) | 3.1 (≈ 9.38 µM) | 0.8 (≈ 2.42 µM) | 0.2 (≈ 0.605 µM) | 1.6 (≈ 4.84 µM) | 0.2 (≈ 0.605 µM) | 0.8 (≈ 2.42 µM) | 0.4 (≈ 1.21 µM) | 3.1 (≈ 9.38 µM) |  | MIC [10]: 0.4 µg/mL (≈ 1.21 µM) |
| NC1CCN(c2nc3c(cc2F)c(=O)c(C(=O)O)cn3C2CC2)C1 (stereo not given) | 32 | 0.1 (≈ 0.301 µM) | 0.02 (≈ 0.0602 µM) | 2 | 9.03 |  |  |  |  |  |  |  |  |  |  |  |  |
| NC1C=C(c2cc3c(cc2F)c(=O)c(C(=O)O)cn3C2CC2)CC1 (stereo not given) |  | 0.35 (≈ 1.07 µM) | 0.13 (≈ 0.396 µM) | 5.2 | 8.53 | 0.1 (≈ 0.305 µM) | 0.8 (≈ 2.44 µM) | 0.8 (≈ 2.44 µM) |  | 0.1 (≈ 0.305 µM) | 0.8 (≈ 2.44 µM) | 0.1 (≈ 0.305 µM) | 0.2 (≈ 0.609 µM) | 0.2 (≈ 0.609 µM) | 0.4 (≈ 1.22 µM) | 0.2 (≈ 0.609 µM) | MIC [18]: 0.1 µg/mL (≈ 0.305 µM) |
| O=C(O)c1cn(-c2ccc(F)cc2F)c2nc(C3=CCNCC3)c(F)cc2c1=O |  | 0.53 (≈ 1.32 µM) | 0.15 (≈ 0.374 µM) |  | 12.5 | 0.1 (≈ 0.249 µM) | 0.8 (≈ 1.99 µM) | 1.6 (≈ 3.99 µM) | 0.2 (≈ 0.498 µM) | 0.1 (≈ 0.249 µM) | 1.6 (≈ 3.99 µM) | 0.1 (≈ 0.249 µM) | 0.4 (≈ 0.997 µM) | 0.4 (≈ 0.997 µM) | 0.4 (≈ 0.997 µM) | 0.2 (≈ 0.498 µM) |  |
| NC1C=C(c2nc3c(cc2F)c(=O)c(C(=O)O)cn3-c2ccc(F)cc2F)CC1 (stereo not given) |  | 0.09 (≈ 0.224 µM) | 0.07 (≈ 0.174 µM) |  | 15.7 | 0.05 (≈ 0.125 µM) | 0.1 (≈ 0.249 µM) | 0.2 (≈ 0.498 µM) | 0.025 (≈ 0.0623 µM) | 0.025 (≈ 0.0623 µM) | 1.6 (≈ 3.99 µM) | 0.05 (≈ 0.125 µM) | 0.2 (≈ 0.498 µM) |  | 0.1 (≈ 0.249 µM) | 0.1 (≈ 0.249 µM) | MIC [19]: 0.1 µg/mL (≈ 0.249 µM); ED50 [20]: 50 mg/kg; ED50 [21]: 6 mg/kg |
| O=C(O)c1cn(C2CC2)c2cc(C3=CCNCC3)c(F)cc2c1=O | > 100 | 0.46 (≈ 1.4 µM) | 0.04 (≈ 0.122 µM) | 1.7 | 2.74 | 0.025 (≈ 0.0761 µM) | 0.8 (≈ 2.44 µM) | 0.8 (≈ 2.44 µM) | 0.1 (≈ 0.305 µM) | 0.013 (≈ 0.0396 µM) | 0.8 (≈ 2.44 µM) | 0.025 (≈ 0.0761 µM) | 0.1 (≈ 0.305 µM) | 0.4 (≈ 1.22 µM) | 0.8 (≈ 2.44 µM) | 0.1 (≈ 0.305 µM) |  |
| O=C(O)c1cn(C2CC2)c2nc(C3=CCNCC3)c(F)cc2c1=O | 42 | 0.6 (≈ 1.82 µM) | 0.03 (≈ 0.0911 µM) | 0.5 | 11.5 | 0.013 (≈ 0.0395 µM) | 1.6 (≈ 4.86 µM) | 0.8 (≈ 2.43 µM) | 0.2 (≈ 0.607 µM) | 0.013 (≈ 0.0395 µM) | 0.2 (≈ 0.607 µM) | 0.025 (≈ 0.0759 µM) | 0.05 (≈ 0.152 µM) | 0.4 (≈ 1.21 µM) | 0.8 (≈ 2.43 µM) | 0.05 (≈ 0.152 µM) |  |
| NC1C=C(c2nc3c(cc2F)c(=O)c(C(=O)O)cn3C2CC2)CC1 (stereo not given) | 50 | 0.35 (≈ 1.06 µM) | 0.07 (≈ 0.213 µM) | 1.2 | 11.5 | 0.05 (≈ 0.152 µM) | 0.8 (≈ 2.43 µM) | 0.4 (≈ 1.21 µM) | 0.1 (≈ 0.304 µM) | 0.05 (≈ 0.152 µM) | 0.8 (≈ 2.43 µM) | 0.05 (≈ 0.152 µM) | 0.1 (≈ 0.304 µM) | 0.4 (≈ 1.21 µM) | 0.4 (≈ 1.21 µM) | 0.1 (≈ 0.304 µM) |  |
| O=C(O)c1cn(-c2ccc(F)cc2F)c2nc(N3CCNCC3)c(F)cc2c1=O | 2.4 | 0.2 (≈ 0.495 µM) | 0.4 (≈ 0.989 µM) |  |  |  |  |  |  |  |  |  |  |  |  |  |  |
| O=C(O)c1cn(C2CC2)c2nc(N3CCNCC3)c(F)cc2c1=O | 63 | 1.2 (≈ 3.61 µM) | 0.05 (≈ 0.15 µM) | 0.7 | > 75.2 |  |  |  |  |  |  |  |  |  |  |  |  |
| O=C(O)c1cn(C2CC2)c2cc(N3CCNCC3)c(F)cc2c1=O [CIPROFLOXACIN] | > 260 | 0.6 (≈ 1.81 µM) | 0.05 (≈ 0.151 µM) | 1.2 |  |  |  |  |  |  |  |  |  |  |  |  |  |
| NC1CCN(c2nc3c(cc2F)c(=O)c(C(=O)O)cn3-c2ccc(F)cc2F)C1 (stereo not given) [TOSUFLOXACIN] | 5.7 | 0.04 (≈ 0.0989 µM) | 0.03 (≈ 0.0742 µM) | 0.6 | 7.42 |  |  |  |  |  |  |  |  |  |  |  |  |
